The record followed here is ChEMBL document CHEMBL5226322, “Harnessing the Role of HDAC6 in Idiopathic Pulmonary Fibrosis: Design, Synthesis, Structural Analysis, and Biological Evaluation of Potent Inhibitors” (J Med Chem, 2021).

The source made the active and inactive calls. The calls are words filed in the database; no cut-off is given here.

Data set [1] deals with Heart. Kind of data set: Cardiotoxicity in Langendorff-perfused Sprague-Dawley rat heart assessed as effect on QTc interval time at 1 uM by ECG analysis (reference value: 150.5 +/-5.5 milliseconds). The data set is classed as toxicity, tissue-based.
Data set [2] has as its system Heart. The data set is described as follows: Cardiotoxicity in Langendorff-perfused Sprague-Dawley rat heart assessed as effect on QRS interval time at 0.1 uM by ECG analysis (reference value: 15.2 +/-0.2 milliseconds). The data set is classed as toxicity, tissue-based.
Data set [3] in a line: Mutagenecity in Salmonella typhimurium TA98 in presence of S9 fraction at 1 to 75 uM incubated for 90 mins by Ames test. Particulars: salmonella enterica subsp. enterica serovar typhimurium, s9, 1.5 h, dose 1-75 µM. It is filed as toxicity, subcellular.
The species named for the next data set is Homo sapiens. Kind of data set: Antifibrotic activity in TGF-beta1-induced human Lung parenchyma assessed as inhibition of collagen 1 mRNA expression at 4.1 uM incubated upto 7 days by qRT-PCR analysis. It is filed as functional. Particulars: time <= 7.0 day. The gist of the method: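 Human lung parenchyma pieces (2 mm³) cultured in DMEM with TGF-β1 (10 ng/mL) plus compound at 0.41 or 4.1 μM or vehicle (0.1% DMSO). Tissue collected on day 7, homogenized, total RNA purified, then qRT-PCR for HDAC6, collagen I, collagen III, αSMA and fibronectin. Relative expression by the 2^-Ct method; n=3, paired t test.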
(In general: Real-time PCR tracks product formation cycle by cycle.)

Data set [4] can be described thus: Toxicity in zebra fish embryo assessed as mild cardiac edema at 100 uM […]. More on the design: species or system Danio rerio. To be noted: zebrafish. The gist of the method: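 Wildtype Tübingen zebrafish larvae reared at 28.5 °C (14 h light/10 h dark) in embryo medium with methylene blue. From 3 days old, exposed for 2 days to 1, 10, 25, 50 or 100 µM in embryo medium, or 0.1% DMSO vehicle. 4 larvae per well in 400 µL, 8 larvae per group. Larvae scored for swim bladder inflation and cardiac edema.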

The subject of data set [5] is Heart. Kind of data set: Cardiotoxicity in Langendorff-perfused Sprague-Dawley rat heart assessed as effect on QT interval time at 10 uM by ECG analysis (reference value: 76.2 +/-2.9 milliseconds). It is filed as toxicity, tissue-based.
Data set [6] in a line: Mutagenecity in Salmonella typhimurium TA100 in presence of S9 fraction at 1 to 75 uM incubated for 90 mins by Ames test. It is filed as toxicity, subcellular. To be noted: salmonella enterica subsp. enterica serovar typhimurium, s9, 1.5 h, dose 1-75 µM. On the technique in general: The Ames test uses bacterial strains that need an amino acid and regain growth without it when mutated back.

In data set [7] the test system is Heart. Kind of data set: Cardiotoxicity in Langendorff-perfused Sprague-Dawley rat heart assessed as effect on PQ interval time at 0.01 uM by ECG analysis (reference value: 43.6 +/-2.5 milliseconds). The data set is classed as toxicity, tissue-based.
Data set [8] concerns Heart. Kind of data set: Cardiotoxicity in Langendorff-perfused Sprague-Dawley rat heart assessed as effect on QRS interval time at 10 uM by ECG analysis (reference value: 15.2 +/-0.2 milliseconds). It is filed as toxicity, tissue-based.
The subject of data set [9] is Heart. The data set is described as follows: Cardiotoxicity in Langendorff-perfused Sprague-Dawley rat heart assessed as effect on QTc interval time at 0.01 uM by ECG analysis (reference value: 150.5 +/-5.5 milliseconds). It is filed as toxicity, tissue-based.

In the case of `CC1(C)c2ccccc2N(Cc2ccc(C(=O)NO)cc2)C1c1cccnc1` (racemic), the Time is 150.8 ms in the data set on Heart [1]; 15.4 ms with Heart [2]; 78.3 ms with Heart [5]; 44.1 ms in the data set with Heart [7]; 18 ms in the data set with Heart [8]; 154.6 ms in the data set on Heart [9]. Moreover, the Activity entry in [3] was “Non-Toxic”; in [4], “Toxic”; in data set [6] it was “Non-Toxic”. Moreover, the result in the data set filed under Homo sapiens was Active.
